ChEMBL document CHEMBL4229353, “Synthesis and antiviral evaluation of cyclopentyl nucleoside phosphonates” (Eur J Med Chem, 2018)
pEC50: −log10 of the molar value.

Key:
[1] = Cytotoxicity against HEL cells assessed as alteration in cell morphology after 3 days by microscopic analysis; format: cell-based; conditions: human
How it was run: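 Uninfected HEL cell cultures were exposed to graded compound concentrations. MCC is the lowest concentration producing a microscopically detectable alteration of cell morphology.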

[2] = Cytostatic activity against HEL cells after 3 days by Coulter counting method; format: cell-based; conditions: human
How it was run: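 HEL cells were seeded at 5 x 10^3 cells/well and left to proliferate for 24 h. Medium with graded compound concentrations was then added, followed by 3 days at 37 °C. Cells were counted with a Coulter counter. CC50, the concentration halving proliferation relative to untreated controls, was read from plots of cell number (% of control) versus concentration.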

Human alphaherpesvirus 1 = test: Antiviral activity against thymidine kinase-deficient ACV-resistant Herpes simplex virus 1 KOS infected in HEL cells assessed as […] measured after 2 to 3 days post infection; format: functional, organism-based; conditions: Human alphaherpesvirus 1, KOS
How it was run: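 Confluent HEL fibroblast monolayers in 96-well plates were inoculated with 100 CCID50 of HSV-1 (KOS or TK-deficient ACV-resistant KOS). After 2 h adsorption, the inoculum was removed and cells were incubated with varying compound concentrations. Virus-induced cytopathicity was recorded at 2-3 days post-infection.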

Human alphaherpesvirus 3 [3] = test: Antiviral activity against thymidine kinase deficient Varicella-Zoster virus 07-1 infected in HEL cells assessed as inhibition of plaque formation measured after 5 days post infection; format: functional, organism-based; conditions: Human alphaherpesvirus 3, 07-1, HEL, 120 h
How it was run: (§1)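 Confluent HEL fibroblast monolayers in 96-well plates were inoculated with 20 PFU of VZV (Oka or TK– strain 07-1). After 2 h adsorption, the inoculum was removed and cultures were incubated with varying compound concentrations. Plaque formation was recorded at 5 days post-infection.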

Human alphaherpesvirus 3 [4] = test: Antiviral activity against thymidine kinase expressing Varicella-Zoster virus Oka infected in HEL cells assessed as inhibition of plaque formation measured after 5 days post infection; format: functional, organism-based; conditions: Human alphaherpesvirus 3, strain Oka vaccine, 120 h; how it was run: as §1
Human alphaherpesvirus 2 = test: Antiviral activity against Herpes simplex virus 2 G infected in HEL cells assessed as […] measured after 2 to 3 days post infection; format: functional, organism-based; conditions: Human alphaherpesvirus 2, strain G
How it was run: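 Confluent HEL fibroblast monolayers were infected with 100 CCID50 of virus, and the inoculum was removed after 2 h adsorption. Cells were then cultured with serial compound concentrations. Virus-induced cytopathicity was scored at 2-3 days (HSV) or 6-7 days (HCMV) post-infection.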

Row | SMILES | MCC at 72 h [1] [µM] | CC50 at 72 h [2] [µM] | pEC50 (Human alphaherpesvirus 1) | pEC50 (Human alphaherpesvirus 3 [3]) | pEC50 (Human alphaherpesvirus 3 [4]) | pEC50 (Human alphaherpesvirus 2)
1 | Nc1nc2c(ncn2[C@@H]2C[C@H](OCP(=O)(O)O)[C@@H](O)C2)c(=O)[nH]1 | > 289 | > 289 | 4.85 | 5.08 | 4.77 | 4.47
2 | O=c1[nH]c(=O)n([C@H]2C[C@H](O)[C@@H](CO)O2)cc1/C=C/Br [BRIVUDINE] | > 300 | > 300 | < 4.52 | 5.47 | 7.68 | < 4.52
3 | Cc1cn([C@@H]2C[C@H](OCP(=O)(O)O)C[C@H]2O)c(=O)[nH]c1=O | > 247 | – | < 3.61 | < 3.61 | < 3.61 | < 3.61
4 | Nc1ccn(C[C@@H](CO)OCP(=O)(O)O)c(=O)n1 [CIDOFOVIR] | > 358 | > 358 | – | – | – | 5.64
5 | CC(C)OC(=O)[C@H](C)NP(=O)(CO[C@H]1C[C@@H](n2cnc3c(=O)[nH]c(N)nc32)C[C@@H]1O)N[C@@H](C)C(=O)OC(C)C | > 175 | > 175 | 4.46 | 4.53 | 4.46 | 4.07
6 | Nc1ncnc2c1ncn2[C@@H]1C[C@H](OCP(=O)(O)O)C[C@H]1O | > 303 | – | 3.79 | < 3.52 | < 3.52 | 3.88
7 | Nc1ncnc2c1ncn2[C@@H]1C[C@H](OCP(=O)(O)O)[C@@H](O)C1 | > 303 | – | < 3.52 | 4.10 | 3.59 | < 3.52
8 | Nc1nc2c(ncn2[C@@H]2C[C@H](OCP(=O)(O)O)C[C@H]2O)c(=O)[nH]1 | > 289 | > 289 | 4.00 | 5.05 | 5.27 | 4.24
9 | Nc1ccn([C@@H]2C[C@H](OCP(=O)(O)O)[C@@H](O)C2)c(=O)n1 | > 327 | – | < 3.49 | < 3.49 | < 3.49 | < 3.49
10 | CC(C)OC(=O)[C@H](C)NP(=O)(CO[C@@H]1C[C@@H](O)[C@H](n2cnc3c(=O)[nH]c(N)nc32)C1)N[C@@H](C)C(=O)OC(C)C | > 175 | > 175 | < 3.76 | < 3.76 | 4.18 | < 3.76
11 | Nc1nc2c(ncn2COC(CO)CO)c(=O)[nH]1 [GANCICLOVIR] | > 391 | > 391 | 5.41 | – | – | 7.72
12 | Nc1nc2c(ncn2COCCO)c(=O)[nH]1 [ACYCLOVIR] | > 444 | > 444 | < 4.06 | 4.85 | 5.47 | 6.54
13 | Cc1cn([C@@H]2C[C@H](OCP(=O)(O)O)[C@@H](O)C2)c(=O)[nH]c1=O | > 247 | 69.4 | 5.00 | 5.24 | 4.64 | 4.03
14 | Nc1ccn([C@@H]2C[C@H](OCP(=O)(O)O)C[C@H]2O)c(=O)n1 | > 327 | – | < 3.49 | < 3.49 | < 3.49 | < 3.49
